Experimental findings from ChEMBL document CHEMBL2069297, “Inhibition of galactosyltransferases by a novel class of donor analogues” (J Med Chem, 2012) are described below.

Data set [1] is described as follows: Drug uptake in human HL60 cell endoplasmic reticulum at 100 uM after 24 hrs by confocal fluorescence microscopy. The format is ADME, cell-based. The following applies: hl-60, 24 h. The method in brief:
(§1)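 HL-60 cells were grown in RPMI 1640 with 16.7% (v/v) heat-inactivated FCS, L-glutamine and PenStrep. They were seeded at 10^6 cells/mL onto a glass coverslip and kept 24 h at 37 °C, 5% CO2 with the sodium-salt analogue at 100 μM. The coverslip was washed with medium to remove extracellular fluorophore. The compound's intrinsic blue fluorescence (λem 434 nm) was imaged by confocal microscopy at 364 nm.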

Data set [2] is described as follows: Drug uptake in human HL60 cell golgi apparatus at 100 uM after 24 hrs by confocal fluorescence microscopy. In kind it is ADME, cell-based. The following applies: hl-60, 24 h. The method in brief: as §1
In data set [3] the test system is Neisseria meningitidis. The experiment in a line: Binding affinity to Neisseria meningitidis alpha-1,4-GalT after 10 mins by fluorescence quenching assay. An outline of the steps:
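Titration of the fluorescent donor analogue (200 nM final) with LgtC protein stock diluted 1/5 to 1/640 (eight dilutions) in A/B buffer (50 mM MOPS pH 7.0, 20 mM MnCl2, 1 mg/mL BSA). Emission read after 10 min at 37 °C (excitation 350 nm, emission 430 nm) and plotted against enzyme dilution. Run in triplicate.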

Data set [4] relates to Neisseria meningitidis. The data set can be described thus: Binding affinity to Neisseria meningitidis alpha-1,4-GalT by fluorescence quenching assay in presence of unlabeled UDP-Gal and UDP.
The nature of data set [5]: Inhibition of Neisseria meningitidis alpha-1,4-GalT after 15 mins by Dixon plot analysis. An outline of the steps: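 Radiochemical transfer assay with DTT-activated N. meningitidis LgtC (0.010 ng): UDP-Gal 0.57 μM plus UDP-[3H]-Gal, Lacβ-O(CH2)8CO2Me 2 mM, DTT 1.7 mM, inhibitor 0–12.5 μM, in A/B buffer pH 7. Incubated 15 min at 37 °C, stopped with water.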
Data set [6] deals with N-acetyllactosaminide alpha-1,3-galactosyltransferase (Bos taurus, UniProt P14769). The data set can be described thus: Inhibition of alpha-1,3-GalT in bovine after 15 mins by Dixon plot analysis. The method in brief: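 Bovine α-1,3-GalT (1.3 μg) in A/B buffer pH 7 with UDP-Gal 76 μM plus UDP-[3H]-Gal, Lacβ-O(CH2)8CO2Me 500 μM, and inhibitor 0–62.5 μM. Incubated 15 min at 37 °C, stopped with water; radiolabeled galactose transfer measured.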
Chain of N-acetyllactosaminide alpha-1,3-galactosyltransferase (P14769 whole entry): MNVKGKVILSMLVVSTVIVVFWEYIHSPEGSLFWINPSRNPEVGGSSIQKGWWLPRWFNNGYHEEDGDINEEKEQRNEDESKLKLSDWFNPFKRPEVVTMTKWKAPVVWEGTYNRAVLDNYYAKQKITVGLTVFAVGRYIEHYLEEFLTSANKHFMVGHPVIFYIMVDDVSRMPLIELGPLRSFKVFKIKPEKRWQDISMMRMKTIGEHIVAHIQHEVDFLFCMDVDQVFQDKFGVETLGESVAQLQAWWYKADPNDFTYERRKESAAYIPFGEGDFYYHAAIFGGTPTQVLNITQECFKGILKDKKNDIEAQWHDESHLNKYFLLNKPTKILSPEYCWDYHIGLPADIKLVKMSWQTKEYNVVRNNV

Data set [7] is described as follows: Inhibition of human GTB after 15 mins by Dixon plot analysis. The method in brief: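 Radiochemical assay on human GTB (0.049 ng): UDP-Gal 26 μM with UDP-[3H]-Gal, Fucα1,2Galβ-O(CH2)7CH3 acceptor 500 μM, inhibitor 0–62.5 μM, in A/B buffer pH 7. Incubated 15 min at 37 °C, then quenched with water.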
In data set [8] the target is T1, Beta-1,4-galactosyltransferase 1 (Bos taurus) (UniProt P08037).
T1 sequence (whole entry): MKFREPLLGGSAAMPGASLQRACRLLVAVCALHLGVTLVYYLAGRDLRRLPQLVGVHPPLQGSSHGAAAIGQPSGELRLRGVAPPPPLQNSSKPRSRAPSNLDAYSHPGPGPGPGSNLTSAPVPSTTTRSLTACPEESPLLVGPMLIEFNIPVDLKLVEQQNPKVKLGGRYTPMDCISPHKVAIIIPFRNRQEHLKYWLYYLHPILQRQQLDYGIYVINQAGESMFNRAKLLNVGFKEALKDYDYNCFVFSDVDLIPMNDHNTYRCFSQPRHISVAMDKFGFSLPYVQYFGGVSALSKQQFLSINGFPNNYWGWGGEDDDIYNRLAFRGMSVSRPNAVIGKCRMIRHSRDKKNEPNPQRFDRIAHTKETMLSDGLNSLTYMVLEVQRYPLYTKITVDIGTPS
The experiment in a line: Ratio of Km for the compound to Km for UDP-Gal in bovine beta-1,4-GalT.

Data set [9] is described as follows: Binding affinity to Neisseria meningitidis alpha-1,4-GalT after 15 mins by competitive binding assay.

Active and inactive are the calls of the source. The rule behind the calls is not given here.

Take `O=Cc1ccc(-c2cn([C@@H]3O[C@H](COP(=O)([O-])OP(=O)([O-])CC[C@H]4O[C@H](CO)[C@H](O)[C@H](O)[C@H]4O)[C@@H](O)[C@H]3O)c(=O)[nH]c2=O)s1.[Na+].[Na+]`: the Drug uptake result in data set [1] and in data set [2] was “Active” throughout.

Take `O=Cc1ccc(-c2cn([C@@H]3O[C@H](COP(=O)([O-])OP(=O)([O-])O[C@H]4O[C@H](CO)[C@H](O)[C@H](O)[C@H]4O)[C@@H](O)[C@H]3O)c(=O)[nH]c2=O)s1.[Na+].[Na+]`: the Drug uptake entry in data set [1] and in data set [2] was “Active” each time.

For `O=Cc1ccc(-c2cn([C@@H]3O[C@H](COP(=O)(O)OP(=O)(O)CC[C@H]4O[C@H](CO)[C@H](O)[C@H](O)[C@H]4O)[C@@H](O)[C@H]3O)c(=O)[nH]c2=O)s1` [listing 1 of 2 here], the Activity entry in data set [3] was “Dose-dependent effect”. Moreover, the outcome in data set [4] was inactive.

For `O=c1[nH]c(=O)n([C@@H]2O[C@H](COP(=O)(O)OP(=O)(O)O[C@H]3O[C@H](CO)[C@H](O)[C@H](O)[C@H]3O)[C@@H](O)[C@H]2O)cc1-c1ccccc1`, the Ki is 6 µM in data set [5], 76 µM in [6] and 48 µM in [7]. In [8], the Ratio turned out to be 6.

With `O=Cc1ccc(-c2cn([C@@H]3O[C@H](COP(=O)(O)OP(=O)(O)O[C@H]4O[C@H](CO)[C@H](O)[C@H](O)[C@H]4O)[C@@H](O)[C@H]3O)c(=O)[nH]c2=O)s1` [listing 1 of 2 here], the figures for the Ki in [5] and in data set [7] were 0.45 µM and 2.4 µM, respectively.

For `O=Cc1ccc(-c2cn([C@@H]3O[C@H](COP(=O)(O)OP(=O)(O)O[C@H]4O[C@H](CO)[C@H](O)[C@H](O)[C@H]4O)[C@@H](O)[C@H]3O)c(=O)[nH]c2=O)s1` [listing 2 of 2 here], in data set [8], the Ratio stood at 2.

As to `O=Cc1ccc(-c2cn([C@@H]3O[C@H](COP(=O)(O)OP(=O)(O)CC[C@H]4O[C@H](CO)[C@H](O)[C@H](O)[C@H]4O)[C@@H](O)[C@H]3O)c(=O)[nH]c2=O)s1` [listing 2 of 2 here], the Ki was 1.7 µM in [5], 18 µM in data set [6] and 3.8 µM in [7].

On to `COc1ccc(-c2cn([C@@H]3O[C@H](COP(=O)(O)OP(=O)(O)O[C@H]4O[C@H](CO)[C@H](O)[C@H](O)[C@H]4O)[C@@H](O)[C@H]3O)c(=O)[nH]c2=O)cc1`, for which, in data set [8], the Ratio stood at 3.3.

`O=c1ccn([C@@H]2O[C@H](COP(=O)(O)OP(=O)(O)O)[C@@H](O)[C@H]2O)c(=O)[nH]1` [URIDINE_DIPHOSPHATE]: the IC50 in [9] came out at 46 µM.

As to `O=c1[nH]c(=O)n([C@@H]2O[C@H](COP(=O)(O)OP(=O)(O)O[C@H]3O[C@H](CO)[C@H](O)[C@H](O)[C@H]3O)[C@@H](O)[C@H]2O)cc1-c1ccco1`, the Ki was 1.9 µM in data set [5], 90 µM in data set [6] and 33 µM in [7]. Also, the Ratio in [8] came to 2.

What is called Ki is a dissociation constant, usually derived from enzyme kinetics or from competition with a known ligand. A low value points to a stronger hold on the target. In general, IC50 refers to the concentration that inhibits the measured activity by half. A higher IC50 goes with weaker potency in that assay.
